Data published in ChEMBL document CHEMBL4196161, “Lead Optimization of 5-Aryl Benzimidazolone- and Oxindole-Based AMPA Receptor Modulators Selective for TARP γ-8” (ACS Med Chem Lett, 2018).
Converted amounts (≈) assume the structure as drawn.

Assays:
[1] = Hepatic extraction ratio in human liver microsomes at 1 uM measured after 60 mins in presence of NADPH by LC-MS/MS analysis; assay type: ADME, microsome; conditions: read-out: ERH
How it was run: (§1)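 Human or rat liver microsomal stability at 1 μM; results expressed as extraction ratio, i.e. predicted hepatic clearance divided by species-specific hepatic blood flow.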

[2] = Apparent permeability across basolateral to apical side in MDCK-MDR1 cells at 5 uM measured after 60 mins by LC-MS/MS analysis; assay type: ADME, cell-based, Canis lupus familiaris; conditions: dog
How it was run: (§2)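 Bidirectional apparent permeability measured in Madin–Darby canine kidney cells transfected with the MDR1 (P-gp) gene; Papp reported in ×10–6 cm/s.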

[3] = Thermodynamic solubility of the compound in fasted state simulated intestinal fluid at pH 6.5 incubated under stirred condition for 3 days; conditions: read-out: Therm_solubility
[4] = Hepatic extraction ratio in rat liver microsomes at 1 uM measured after 60 mins in presence of NADPH by LC-MS/MS analysis; assay type: ADME, microsome; conditions: read-out: ERH; how it was run: as §1
[5] = Thermodynamic solubility of the compound in simulated gastric fluid at pH 1.6 incubated under stirred condition for 3 days; assay type: physicochemical; conditions: read-out: Therm_solubility
How it was run: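 Thermodynamic solubility (μM) determined in simulated gastric fluid at pH 1.6 and in fasted state simulated intestinal fluid at pH 6.5.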

[6] = Apparent permeability across apical to basolateral side in MDCK-MDR1 cells at 5 uM measured after 60 mins by LC-MS/MS analysis; assay type: ADME, cell-based, Canis lupus familiaris; conditions: dog; how it was run: as §2
[7] = target: GRIA1/CACNG8 (Homo sapiens, UniProt P42261+Q8WXS5); assay: Modulation of recombinant human GluA1 flop isoform/TARPgamma8 expressed in HEK293F cells assessed as blockade of glutamate-induced calcium flux by calcium 5/6 dye based FLIPR assay; assay type: cell-based
Chain of GRIA1/CACNG8 (P42261 whole entry, the tested form may be a part, canonical isoform): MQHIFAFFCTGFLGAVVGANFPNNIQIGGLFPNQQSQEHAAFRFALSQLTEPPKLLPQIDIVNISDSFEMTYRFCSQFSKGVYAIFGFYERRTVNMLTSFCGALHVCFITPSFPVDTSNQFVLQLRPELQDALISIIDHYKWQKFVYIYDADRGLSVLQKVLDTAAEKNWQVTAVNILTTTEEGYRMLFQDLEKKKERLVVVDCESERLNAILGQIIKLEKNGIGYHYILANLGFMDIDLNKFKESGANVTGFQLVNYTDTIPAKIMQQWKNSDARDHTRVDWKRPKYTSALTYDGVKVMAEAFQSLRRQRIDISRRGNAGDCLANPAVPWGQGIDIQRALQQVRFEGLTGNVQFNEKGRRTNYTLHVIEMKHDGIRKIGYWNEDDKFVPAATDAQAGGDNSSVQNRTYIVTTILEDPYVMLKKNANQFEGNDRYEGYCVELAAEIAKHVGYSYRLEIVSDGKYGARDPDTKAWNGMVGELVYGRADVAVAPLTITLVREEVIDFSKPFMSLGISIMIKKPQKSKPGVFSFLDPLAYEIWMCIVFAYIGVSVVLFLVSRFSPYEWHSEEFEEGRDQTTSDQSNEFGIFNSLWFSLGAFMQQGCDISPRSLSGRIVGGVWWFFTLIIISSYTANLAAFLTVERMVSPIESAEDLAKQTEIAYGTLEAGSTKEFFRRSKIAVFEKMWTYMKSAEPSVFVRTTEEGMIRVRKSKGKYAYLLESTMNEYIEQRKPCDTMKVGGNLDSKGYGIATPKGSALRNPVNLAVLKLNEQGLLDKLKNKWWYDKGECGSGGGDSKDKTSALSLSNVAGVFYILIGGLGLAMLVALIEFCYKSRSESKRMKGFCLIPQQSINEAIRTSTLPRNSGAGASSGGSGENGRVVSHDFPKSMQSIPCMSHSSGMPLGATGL
Chain of GRIA1/CACNG8 (Q8WXS5 whole entry, the tested form may be a part, canonical isoform): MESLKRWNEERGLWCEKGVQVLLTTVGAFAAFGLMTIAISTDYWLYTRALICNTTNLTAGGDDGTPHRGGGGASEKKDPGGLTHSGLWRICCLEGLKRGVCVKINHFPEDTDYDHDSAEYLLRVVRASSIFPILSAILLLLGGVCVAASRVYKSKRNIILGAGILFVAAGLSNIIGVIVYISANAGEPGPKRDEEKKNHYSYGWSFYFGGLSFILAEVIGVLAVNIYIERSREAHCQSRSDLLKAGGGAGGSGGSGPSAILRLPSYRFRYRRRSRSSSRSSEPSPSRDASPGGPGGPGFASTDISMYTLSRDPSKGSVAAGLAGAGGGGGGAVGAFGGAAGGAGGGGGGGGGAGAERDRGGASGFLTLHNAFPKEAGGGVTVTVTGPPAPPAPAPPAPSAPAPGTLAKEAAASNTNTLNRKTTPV
How it was run: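 HEK-293 cells expressing a human GluA1o-γ-8 fusion construct; FLIPR calcium-flux read-out; pIC50 reported as mean and standard deviation of at least three assays run in triplicate.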

[8] = target: GRIA1/CACNG2 (Homo sapiens, UniProt P42261+Q9Y698); assay: Modulation of recombinant human GluA1 flop isoform/TARPgamma2 expressed in HEK293F cells assessed as blockade of glutamate-induced calcium flux by calcium 5/6 dye based FLIPR assay; assay type: cell-based
Chain of GRIA1/CACNG2 (P42261 whole entry, canonical isoform): as the sequence (P42261 whole entry, the tested form may be a part, canonical isoform) above
Chain of GRIA1/CACNG2 (Q9Y698 whole entry, canonical isoform): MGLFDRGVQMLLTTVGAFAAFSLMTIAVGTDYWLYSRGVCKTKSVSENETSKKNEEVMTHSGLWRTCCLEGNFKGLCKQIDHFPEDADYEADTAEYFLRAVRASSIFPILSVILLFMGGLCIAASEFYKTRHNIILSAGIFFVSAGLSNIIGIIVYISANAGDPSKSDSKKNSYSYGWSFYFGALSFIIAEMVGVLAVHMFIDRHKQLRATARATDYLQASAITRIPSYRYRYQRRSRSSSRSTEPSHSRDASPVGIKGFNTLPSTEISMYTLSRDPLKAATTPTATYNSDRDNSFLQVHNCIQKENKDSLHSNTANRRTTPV
How it was run: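 HEK-293 cells transiently expressing human GluA1o cotransfected with γ-2; FLIPR calcium-flux read-out; pIC50 reported; n = 1, run in triplicate.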

[9] = Clearance in Sprague-Dawley rat at 1 mg/kg, iv administered as single dose by LC-MS/MS analysis; assay type: ADME, organism-based; conditions: in vivo
How it was run: (§3)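 Single 1 mg/kg i.v. dose as a solution to Sprague–Dawley rats (n = 3/group); vehicle 20% HP-β-CD in one study series, 1:1 PEG400/H2O in the other; plasma PK parameters derived.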

[10] = Oral bioavailability in Sprague-Dawley rat at 5 mg/kg administered as single dose by LC-MS/MS analysis; assay type: ADME, organism-based; conditions: in vivo
How it was run: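 Sprague–Dawley rats (n = 3/group) given compound as a solution in 20% HP-β-CD, 1 mg/kg i.v. and 5 mg/kg p.o.; plasma pharmacokinetics derived from these arms.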

[11] = Ratio of unbound brain to plasma concentration in Sprague-Dawley rat at 1 mg/kg, iv or 5 mg/kg, po administered as single dose by LC-MS/MS analysis; assay type: ADME, organism-based; conditions: brain and plasma, read-out: K(p,uu,brain)
[12] = tested on: Rattus norvegicus; assay: Ex vivo receptor occupancy at GluA/TARPgamma8 in po dosed Sprague-Dawley rat assessed as plasma concentration causing reduction in [3H]JNJ-56022486 receptor labeling in hippocampus at 3 mg/kg, po at Tmax by autoradiography; assay type: functional, organism-based
How it was run: (§4)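 Rats (Sprague–Dawley, n = 2/dose group) dosed orally with suspensions in 0.5% HPMC at 3 or 10 mg/kg; hippocampal GluA/γ-8 occupancy at Tmax by ex vivo autoradiography with [3H]12 radiotracer; brain (ng/g) and plasma (ng/mL) concentrations taken at Tmax.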

[13] = tested on: Rattus norvegicus; assay: Ex vivo receptor occupancy at GluA/TARPgamma8 in po dosed Sprague-Dawley rat assessed as plasma concentration causing reduction in [3H]JNJ-56022486 receptor labeling in hippocampus at 10 mg/kg, po at Tmax by autoradiography; assay type: functional, organism-based; how it was run: as §4
[14] = Half life in Sprague-Dawley rat at 1 mg/kg, iv administered as single dose by LC-MS/MS analysis; assay type: ADME, organism-based; conditions: in vivo; how it was run: as §3
[15] = tested on: Rattus norvegicus; assay: Ex vivo receptor occupancy at GluA/TARPgamma8 in Sprague-Dawley rat assessed as reduction in [3H]JNJ-56022486 receptor labeling in hippocampus at 10 mg/kg, po at Tmax by autoradiography relative to control; assay type: functional; how it was run: as §4
[16] = Volume of distribution at steady state in Sprague-Dawley rat at 1 mg/kg, iv administered as single dose by LC-MS/MS analysis; assay type: ADME, organism-based; conditions: in vivo, read-out: Vdss; how it was run: as §3
[17] = tested on: Rattus norvegicus; assay: Ex vivo receptor occupancy at GluA/TARPgamma8 in po dosed Sprague-Dawley rat assessed as reduction in [3H]JNJ-56022486 receptor labeling in hippocampus measured within 10 mins by autoradiography; assay type: functional
[18] = species on record: Homo sapiens; assay: Selectivity ratio of IC50 for recombinant human GluA1 flop isoform/TARPgamma2 expressed in HEK293F cells to IC50 for recombinant human GluA1 flop isoform/TARPgamma8 expressed in HEK293F cells; assay type: cell-based
How it was run: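 Calcium-flux (FLIPR) inhibition in HEK-293 cells, giving pIC50 for each receptor. For γ-8, cells expressed a human GluA1o–γ-8 fusion construct, with at least three assays run in triplicate and reported as mean ± SD. For γ-2, cells expressed human GluA1-flop cotransfected with γ-2. The ratio compares the γ-2 IC50 with the γ-8 IC50.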

[19] = Protein binding in human plasma assessed as unbound fraction at 1 uM measured after 6 hrs by equilibrium dialysis method; assay type: ADME, cell-free
How it was run: (§5)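 Human or rat plasma protein binding at 1 μM compound, expressed as fraction unbound (fub).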

[20] = Protein binding in rat plasma assessed as unbound fraction at 1 uM measured after 6 hrs by equilibrium dialysis method; assay type: ADME, cell-free; how it was run: as §5

Structure (SMILES)	hepatic extraction ratio at 1 h, 1 µM [1]	Papp B→A at 1 h, 5 µM [2] [×10⁻⁶ cm/s]	solubility thermodynamic at 72 h [3] [µM]	hepatic extraction ratio at 1 h, 1 µM [4]	solubility thermodynamic at 72 h [5] [µM]	Papp A→B at 1 h, 5 µM [6] [×10⁻⁶ cm/s]	IC50 [7] [nM]	IC50 [8] [nM]	clearance [9] [mL/min/kg]	bioavailability [10] [%]	Kp uu [11]	Cp [12] [ng/mL]	Cp [13] [ng/mL]	half-life [14] [h]	Occ [15] [%]	Vd [16] [L/kg]	ED50 [17] [mg/kg]	Ratio IC50 [18]	fraction unbound at 6 h, 1 µM [19]	fraction unbound at 6 h, 1 µM [20]
O=c1[nH]c2ccc(-c3c(Cl)cncc3Cl)cc2[nH]1	< 0.3	83	52 (≈ 14.6 µg/mL)	< 0.2	42 (≈ 11.8 µg/mL)	16	251	> 10000	–	–	–	–	–	–	–	–	–	–	–	–
Cc1cccc(C)c1-c1ccc2[nH]c(=O)[nH]c2c1	0.3	34	276 (≈ 65.8 µg/mL)	0.5	5 (≈ 1.19 µg/mL)	42	–	> 10000	9	68	0.3	–	–	–	–	–	–	–	–	–
Cc1cc(-c2c(Cl)cncc2OC(F)(F)F)cc2c1NC(=O)C2	< 0.3	51	45 (≈ 15.4 µg/mL)	0.5	11 (≈ 3.77 µg/mL)	44	2.51	> 10000	37	–	–	87	2050	1.4	86	2.7	5.4	> 1000	–	–
O=c1[nH]c2ccc(-c3c(Cl)cccc3OC(F)(F)F)cc2o1	–	–	–	–	–	–	2510	–	–	–	–	–	–	–	–	–	–	–	–	–
Cc1ccccc1-c1ccc2c(c1)CC(=O)N2	–	–	–	–	–	–	2510	> 10000	–	–	–	–	–	–	–	–	–	–	–	–
Cc1cc(-c2c(Cl)cncc2OC(F)F)cc2c1NC(=O)C2	< 0.3	66	64 (≈ 20.8 µg/mL)	0.4	140 (≈ 45.5 µg/mL)	34	–	> 10000	19	–	–	–	–	1.2	72	1.9	–	> 1000	–	–
O=c1[nH]c2ccc(-c3c(Cl)cccc3Cl)cc2[nH]1	< 0.3	49	69 (≈ 19.3 µg/mL)	0.3	< 4	26	50.1	> 10000	–	–	–	–	–	–	–	–	–	–	0.5	0.6
